Experiments:
[1] = Competitive inhibition of recombinant C-terminal His-tagged cN2 N-terminal 30 amino acid deletion mutant (unknown origin) expressed in Escherichia coli BL21 using IMP as substrate by double reciprocal plot analysis; design: species or system Homo sapiens
In short: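 Kinetic assay with His-Trap and Superdex 75-purified enzyme at 0.1. Buffer was 50 mM imidazole pH 6.5, 500 mM NaCl, 10 mM MgCl₂, 1 mM DTT, with enzyme and substrate freshly prepared in it. Rate constants were measured at IMP from 200 to 3 mM to derive Ki. It was also used for compounds that react with the malachite green colorant.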

Homo sapiens = organism: Homo sapiens; test: Inhibition of recombinant C-terminal His-tagged cN2 N-terminal 30 amino acid deletion mutant (unknown origin) expressed in Escherichia coli BL21 using IMP as substrate at 1 mM after 5 mins by green malachite phosphate assay
In short: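 Enzyme was purified from E. coli BL21 carrying pET24b by His-Trap affinity and then Superdex 75 gel filtration. Final enzyme was 0.1 in 50 mM imidazole pH 6.5, 500 mM NaCl, 10 mM MgCl₂, 1 mM DTT on ice. The reaction was started with 50 IMP plus equimolar Mg²⁺ and run 5 min at 37 °C. Malachite green reagent stopped it; released phosphate was read above 630 nm against a phosphate calibration curve.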

Compound | Ki [1] | inhibition (Homo sapiens)
Nc1nc(=O)n([C@@H]2O[C@H]([C@H](O)CP(=O)(O)O)[C@@H](O)[C@H]2O)cc1/C=C/c1ccccc1 | 1.14 mM | –
Nc1ccn([C@@H]2O[C@H]([C@H](O)CP(=O)(O)O)[C@@H](O)[C@@H]2O)c(=O)n1 | 0.978 mM | 80%
O=c1ccn([C@@H]2O[C@H]([C@H](O)CP(=O)(O)O)[C@H](O)[C@@H]2O)c(=O)[nH]1 | > 50 mM | 25%
CC(C)(C)C#Cc1cn([C@@H]2O[C@H]([C@H](O)CP(=O)(O)O)[C@@H](O)[C@H]2O)c(=O)nc1N | 7.33 mM | 46%
CCOP(=O)(C[C@@H](O)[C@H]1O[C@@H](n2ccc(=O)[nH]c2=O)[C@H](O)[C@@H]1O)OCC | – | 11%
Nc1nc(=O)n([C@@H]2O[C@H]([C@H](O)CP(=O)(O)O)[C@@H](O)[C@H]2O)cc1-c1ccccc1 | 2.01 mM | 60%
O=c1ccn([C@@H]2O[C@H]([C@H](O)CP(=O)(O)O)[C@H](O)[C@H]2O)c(=O)[nH]1 | – | 25%
CCOP(=O)(C[C@@H](O)[C@H](CO)O[C@H](CO)n1ccc(=O)[nH]c1=O)OCC | – | 10%
CCOP(=O)(C[C@@H](O)[C@H]1O[C@@H](n2ccc(N)nc2=O)[C@H](O)[C@@H]1O)OCC | – | 18%
CCOP(=O)(C[C@@H](O)[C@H]1O[C@@H](n2ccc(N)nc2=O)[C@@H](O)[C@@H]1O)OCC | – | 20%
CCCCC#Cc1cn([C@@H]2O[C@H]([C@H](O)CP(=O)(O)O)[C@@H](O)[C@H]2O)c(=O)[nH]c1=O | – | 45%
Nc1ccn([C@@H]2O[C@H]([C@H](O)CP(=O)(O)O)[C@H](O)[C@H]2O)c(=O)n1 | 8.9 mM | 48%
Nc1ccn([C@@H](CO)O[C@@H](CO)[C@H](O)CP(=O)(O)O)c(=O)n1 | 4.06 mM | 45%
O=c1[nH]c(=O)n([C@@H]2O[C@H]([C@H](O)CP(=O)(O)O)[C@@H](O)[C@H]2O)cc1/C=C/c1ccccc1 | 3.36 mM | –
CCOP(=O)(C[C@@H](O)[C@H](CO)O[C@H](CO)n1ccc(N)nc1=O)OCC | – | 21%
O=c1ccn([C@@H]2O[C@H]([C@H](O)CP(=O)(O)O)[C@@H](O)[C@H]2O)c(=O)[nH]1 | 2.08 mM | 72%
CCOP(=O)(C[C@@H](O)[C@H]1O[C@@H](n2ccc(=O)[nH]c2=O)[C@H](O)[C@H]1O)OCC | – | 26%
O=c1ccn([C@@H](CO)O[C@@H](CO)[C@H](O)CP(=O)(O)O)c(=O)[nH]1 | – | 20%
CCCCC#Cc1cn([C@@H]2O[C@H]([C@H](O)CP(=O)(O)O)[C@@H](O)[C@H]2O)c(=O)nc1N | – | 40%
Nc1ccn([C@@H]2O[C@H]([C@H](O)CP(=O)(O)O)[C@H](O)[C@@H]2O)c(=O)n1 | 11.1 mM | 35%
O=c1[nH]c(=O)n([C@@H]2O[C@H]([C@H](O)CP(=O)(O)O)[C@@H](O)[C@H]2O)cc1-c1ccccc1 | – | 24%
CCOP(=O)(C[C@@H](O)[C@H]1O[C@@H](n2ccc(=O)[nH]c2=O)[C@@H](O)[C@@H]1O)OCC | – | 2%
Nc1nc(=O)n([C@@H]2O[C@H]([C@H](O)CP(=O)(O)O)[C@@H](O)[C@H]2O)cc1C#Cc1ccccc1 | 8.85 mM | –
Nc1ccn([C@@H]2O[C@H]([C@@H](O)CP(=O)(O)O)[C@@H](O)[C@H]2O)c(=O)n1 | – | 42%
O=c1[nH]c(=O)n([C@@H]2O[C@H]([C@H](O)CP(=O)(O)O)[C@@H](O)[C@H]2O)cc1C#Cc1ccccc1 | 2.18 mM | –
O=c1ccn([C@@H]2O[C@H]([C@@H](O)CP(=O)(O)O)[C@@H](O)[C@H]2O)c(=O)[nH]1 | – | 43%
O=c1ccn([C@@H]2O[C@H]([C@H](O)CP(=O)(O)O)[C@@H](O)[C@@H]2O)c(=O)[nH]1 | > 100 mM | 25%
Nc1ccn([C@@H]2O[C@H]([C@H](O)CP(=O)(O)O)[C@@H](O)[C@H]2O)c(=O)n1 | 1.74 mM | 85%
CC(C)(C)C#Cc1cn([C@@H]2O[C@H]([C@H](O)CP(=O)(O)O)[C@@H](O)[C@H]2O)c(=O)[nH]c1=O | 5.94 mM | –

— ChEMBL document CHEMBL3232768, “Structure-activity relationships of β-hydroxyphosphonate nucleoside analogues as cytosolic 5'-nucleotidase II potential inhibitors: synthesis, in vitro evaluation and molecular modeling studies” (Eur J Med Chem, 2014)
